Reference: ChEMBL document CHEMBL1156274, “Potent arylsulfonamide inhibitors of tumor necrosis factor-alpha converting enzyme able to reduce activated leukocyte cell adhesion molecule shedding in cancer cell models” (J Med Chem, 2010)

How the values were obtained:
[1] = target: T1, Disintegrin and metalloproteinase domain-containing protein 17 (Homo sapiens, UniProt P78536); settings: for inhibition: A2774, at 10 µM; for IC50: A2774
[2] = target: T1, Disintegrin and metalloproteinase domain-containing protein 17; test: Inhibition of human recombinant ADAM17 by fluorometric assay
Interstitial collagenase = target: T2, Interstitial collagenase (Homo sapiens, UniProt P03956); test: Inhibition of MMP1 by fluorometric assay
T2 sequence (P03956 whole entry): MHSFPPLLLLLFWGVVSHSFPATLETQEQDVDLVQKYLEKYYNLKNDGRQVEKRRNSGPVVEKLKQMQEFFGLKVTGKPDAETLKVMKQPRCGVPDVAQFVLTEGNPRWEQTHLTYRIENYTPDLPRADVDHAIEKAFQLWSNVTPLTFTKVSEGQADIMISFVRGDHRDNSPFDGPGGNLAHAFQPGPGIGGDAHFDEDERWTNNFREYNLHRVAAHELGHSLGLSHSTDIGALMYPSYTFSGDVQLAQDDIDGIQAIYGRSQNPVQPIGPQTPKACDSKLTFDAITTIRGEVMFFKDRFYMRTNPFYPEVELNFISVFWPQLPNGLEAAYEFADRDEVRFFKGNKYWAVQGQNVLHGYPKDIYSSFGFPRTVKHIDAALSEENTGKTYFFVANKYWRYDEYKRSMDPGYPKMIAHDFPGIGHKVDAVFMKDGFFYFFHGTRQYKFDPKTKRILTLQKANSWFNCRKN

[3] = target: T3, Disintegrin and metalloproteinase domain-containing protein 10 (Homo sapiens, UniProt O14672); test: Inhibition of human recombinant ADAM10 by fluorometric assay
T3 sequence (O14672 whole entry): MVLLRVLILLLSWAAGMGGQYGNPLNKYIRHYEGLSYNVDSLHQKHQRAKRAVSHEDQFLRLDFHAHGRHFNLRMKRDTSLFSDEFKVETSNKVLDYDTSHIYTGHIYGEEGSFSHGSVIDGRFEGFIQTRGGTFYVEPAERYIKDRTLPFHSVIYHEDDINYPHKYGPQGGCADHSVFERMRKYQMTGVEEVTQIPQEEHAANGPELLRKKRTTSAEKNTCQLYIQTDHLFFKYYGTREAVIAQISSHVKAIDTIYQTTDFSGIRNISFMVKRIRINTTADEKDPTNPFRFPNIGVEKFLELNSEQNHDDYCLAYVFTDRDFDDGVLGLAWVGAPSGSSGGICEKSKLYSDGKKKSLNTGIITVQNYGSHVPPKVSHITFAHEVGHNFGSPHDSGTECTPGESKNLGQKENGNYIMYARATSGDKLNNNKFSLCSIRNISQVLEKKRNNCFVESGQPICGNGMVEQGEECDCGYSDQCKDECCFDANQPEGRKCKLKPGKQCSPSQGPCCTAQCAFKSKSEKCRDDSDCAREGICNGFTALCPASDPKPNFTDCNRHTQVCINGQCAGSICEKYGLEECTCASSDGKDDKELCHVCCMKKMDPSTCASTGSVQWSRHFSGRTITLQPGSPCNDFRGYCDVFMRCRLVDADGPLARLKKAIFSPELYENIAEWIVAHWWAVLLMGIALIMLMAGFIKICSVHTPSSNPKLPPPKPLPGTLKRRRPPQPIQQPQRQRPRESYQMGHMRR
Procedure, shortened: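 Recombinant human ADAM-10 (20 nM) preincubated with seven inhibitor concentrations for 1 h at 37 °C in Tris 25 mM, ZnCl2 25 μM, Brij-35 0.005%, pH 9. Fluorogenic substrate Mca-Lys-Pro-Leu-Gly-Leu-Dap(Dnp)-Ala-Arg-NH2 at 10 μM final. Fluorescence (ex 325/em 395 nm) monitored every 15 s for 20 min. IC50 from initial velocities versus inhibitor-free control; mean of three independent experiments in duplicate.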

[4] = target: Matrix metalloproteinase-9 (Homo sapiens, UniProt P14780); test: Inhibition of MMP9 by fluorometric assay
[5] = target: Matrix metalloproteinase-14 (Homo sapiens, UniProt P50281); test: Inhibition of human recombinant MMP14 by fluorometric assay
Procedure, shortened: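 Fluorogenic substrate Mca-Lys-Pro-Leu-Gly-Leu-Dap(Dnp)-Ala-Arg-NH2 (2 μM final). Enzymes: APMA-activated (2 mM, 2 h, 37 °C) pro-MMP-1 at 2.0 nM; MMP-14 catalytic domain at 1.0 nM. Each enzyme preincubated 4 h at 25 °C with seven inhibitor concentrations in Tris 50 mM pH 7.5, NaCl, CaCl2, Brij-35, 1% DMSO. Fluorescence (ex 325/em 395 nm) read every 15 s for 20 min.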

[6] = target: 72 kDa type IV collagenase (Homo sapiens, UniProt P08253)
[7] = target: T1, Disintegrin and metalloproteinase domain-containing protein 17; test: Inhibition of ADAM17 in human SKOV3 cells assessed as inhibition of constitutive sALCAM release by ELISA; type: cell-based, SK-OV-3
[8] = target: T1, Disintegrin and metalloproteinase domain-containing protein 17; test: Inhibition of ADAM17 in human MCF7 cells assessed as inhibition of constitutive sALCAM release by ELISA; type: cell-based
[9] = target: T1, Disintegrin and metalloproteinase domain-containing protein 17; test: Inhibition of ADAM17 in human A2774 cells assessed as inhibition of pervanadate-induced sALCAM release by ELISA; type: cell-based
[10] = target: T1, Disintegrin and metalloproteinase domain-containing protein 17; test: Inhibition of ADAM17 in human MDA-MB-468 cells assessed as inhibition of EGF-induced sALCAM release by ELISA; type: cell-based
[11] = target: T1, Disintegrin and metalloproteinase domain-containing protein 17; test: Inhibition of ADAM17 in human A2774 cells assessed as inhibition of constitutive sALCAM release by ELISA; type: cell-based
[12] = target: T1, Disintegrin and metalloproteinase domain-containing protein 17; test: Inhibition of ADAM17 in human MCF7 cells assessed as inhibition of pervanadate-induced sALCAM release by ELISA; type: cell-based
[13] = target: T1, Disintegrin and metalloproteinase domain-containing protein 17; test: Inhibition of ADAM17 in human SKOV3 cells assessed as inhibition of EGF-induced sALCAM release by ELISA; type: cell-based, SK-OV-3
[14] = target: T1, Disintegrin and metalloproteinase domain-containing protein 17; test: Inhibition of ADAM17 in human A2774 cells assessed as inhibition of EGF-induced sALCAM release by ELISA; type: cell-based
[15] = Cytotoxicity against human A2774 cells after 72 hrs by MTT assay; type: cell-based; settings: a2774, 72 h
Procedure, shortened: (§1)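 Cell lines grown in RPMI 1640 with 10% heat-inactivated FCS, 2 mM glutamine and penicillin-streptomycin at 37 °C, 5% CO2. Seeded at 2 × 10^3 cells/well and exposed to a range of inhibitor concentrations (DMSO stocks) for 24, 48 or 72 h at 37 °C. MTT added for 4 h, formazan dissolved in DMSO, absorbance read at 540 nm; mean of triplicates.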

[16] = target: T1, Disintegrin and metalloproteinase domain-containing protein 17; test: Inhibition of ADAM17 in human GI-CA-N cells assessed as inhibition of pervanadate-induced sALCAM release by ELISA; type: cell-based
MDA-MB-468 = test: Cytotoxicity against human MDA-MB-468 cells after 72 hrs by MTT assay; type: cell-based; settings: mda-mb-468, 72 h
Procedure, shortened: as §1

SK-OV-3 = test: Cytotoxicity against human SKOV3 cells after 72 hrs by MTT assay; type: cell-based; settings: sk-ov-3, 72 h
Procedure, shortened: as §1

[17] = target: T1, Disintegrin and metalloproteinase domain-containing protein 17; test: Inhibition of ADAM17 in human MDA-MB-468 cells assessed as inhibition of constitutive sALCAM release by ELISA; type: cell-based
MCF7 = test: Cytotoxicity against human MCF7 cells after 72 hrs by MTT assay; type: cell-based; settings: mcf7, 72 h
Procedure, shortened: as §1

[18] = target: T1, Disintegrin and metalloproteinase domain-containing protein 17; test: Inhibition of ADAM17 in human MDA-MB-468 cells assessed as inhibition of pervanadate-induced sALCAM release by ELISA; type: cell-based
[19] = Cytotoxicity against human GI-CA-N cells after 72 hrs by MTT assay; type: cell-based
Procedure, shortened: as §1

[20] = target: T1, Disintegrin and metalloproteinase domain-containing protein 17; test: Inhibition of ADAM17 in human MCF7 cells assessed as inhibition of EGF-induced sALCAM release by ELISA; type: cell-based
[21] = target: T1, Disintegrin and metalloproteinase domain-containing protein 17; test: Inhibition of ADAM17 in human GI-CA-N cells assessed as inhibition of constitutive sALCAM release by ELISA; type: cell-based

T1 sequence (P78536 whole entry, the tested form may be a part): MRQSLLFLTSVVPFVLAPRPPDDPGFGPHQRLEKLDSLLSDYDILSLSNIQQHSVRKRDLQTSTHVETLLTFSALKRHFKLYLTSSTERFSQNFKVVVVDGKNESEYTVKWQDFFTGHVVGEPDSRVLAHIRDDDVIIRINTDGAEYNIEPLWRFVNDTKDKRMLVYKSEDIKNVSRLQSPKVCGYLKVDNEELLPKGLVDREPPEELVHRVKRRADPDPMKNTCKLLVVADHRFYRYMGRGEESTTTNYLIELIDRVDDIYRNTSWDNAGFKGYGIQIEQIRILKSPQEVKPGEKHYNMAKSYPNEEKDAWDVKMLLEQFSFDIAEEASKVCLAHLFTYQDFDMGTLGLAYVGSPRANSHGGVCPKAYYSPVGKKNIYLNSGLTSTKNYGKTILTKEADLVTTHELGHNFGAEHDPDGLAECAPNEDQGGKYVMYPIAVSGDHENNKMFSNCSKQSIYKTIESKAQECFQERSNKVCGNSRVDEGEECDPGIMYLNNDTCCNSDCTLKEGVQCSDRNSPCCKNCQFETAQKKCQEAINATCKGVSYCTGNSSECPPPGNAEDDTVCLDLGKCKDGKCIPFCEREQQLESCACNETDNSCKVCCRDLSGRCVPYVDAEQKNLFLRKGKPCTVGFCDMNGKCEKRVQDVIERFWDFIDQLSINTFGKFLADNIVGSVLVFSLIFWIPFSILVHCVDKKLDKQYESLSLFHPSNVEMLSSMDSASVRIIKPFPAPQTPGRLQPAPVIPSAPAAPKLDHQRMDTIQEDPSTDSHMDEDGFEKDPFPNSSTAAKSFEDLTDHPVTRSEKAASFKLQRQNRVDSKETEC
72 kDa type IV collagenase, sequence (P08253 whole entry, the tested form may be a part): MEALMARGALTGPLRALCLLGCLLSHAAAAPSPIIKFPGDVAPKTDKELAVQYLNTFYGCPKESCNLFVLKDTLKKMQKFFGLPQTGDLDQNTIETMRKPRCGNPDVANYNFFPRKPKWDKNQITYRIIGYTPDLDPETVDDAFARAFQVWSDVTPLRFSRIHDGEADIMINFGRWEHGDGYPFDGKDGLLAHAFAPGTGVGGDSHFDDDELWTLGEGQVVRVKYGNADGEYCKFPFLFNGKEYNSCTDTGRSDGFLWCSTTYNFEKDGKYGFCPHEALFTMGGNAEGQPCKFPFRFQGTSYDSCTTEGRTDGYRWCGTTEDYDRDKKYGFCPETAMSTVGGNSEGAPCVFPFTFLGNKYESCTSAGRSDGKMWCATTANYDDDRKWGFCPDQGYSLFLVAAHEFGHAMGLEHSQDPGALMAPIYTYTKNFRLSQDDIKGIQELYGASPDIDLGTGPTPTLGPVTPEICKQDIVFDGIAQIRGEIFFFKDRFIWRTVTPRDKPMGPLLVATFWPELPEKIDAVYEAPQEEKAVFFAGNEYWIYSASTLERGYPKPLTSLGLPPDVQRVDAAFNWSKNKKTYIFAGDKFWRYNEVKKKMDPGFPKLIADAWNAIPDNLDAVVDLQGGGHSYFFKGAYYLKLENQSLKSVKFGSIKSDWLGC
Matrix metalloproteinase-9, sequence (P14780 whole entry): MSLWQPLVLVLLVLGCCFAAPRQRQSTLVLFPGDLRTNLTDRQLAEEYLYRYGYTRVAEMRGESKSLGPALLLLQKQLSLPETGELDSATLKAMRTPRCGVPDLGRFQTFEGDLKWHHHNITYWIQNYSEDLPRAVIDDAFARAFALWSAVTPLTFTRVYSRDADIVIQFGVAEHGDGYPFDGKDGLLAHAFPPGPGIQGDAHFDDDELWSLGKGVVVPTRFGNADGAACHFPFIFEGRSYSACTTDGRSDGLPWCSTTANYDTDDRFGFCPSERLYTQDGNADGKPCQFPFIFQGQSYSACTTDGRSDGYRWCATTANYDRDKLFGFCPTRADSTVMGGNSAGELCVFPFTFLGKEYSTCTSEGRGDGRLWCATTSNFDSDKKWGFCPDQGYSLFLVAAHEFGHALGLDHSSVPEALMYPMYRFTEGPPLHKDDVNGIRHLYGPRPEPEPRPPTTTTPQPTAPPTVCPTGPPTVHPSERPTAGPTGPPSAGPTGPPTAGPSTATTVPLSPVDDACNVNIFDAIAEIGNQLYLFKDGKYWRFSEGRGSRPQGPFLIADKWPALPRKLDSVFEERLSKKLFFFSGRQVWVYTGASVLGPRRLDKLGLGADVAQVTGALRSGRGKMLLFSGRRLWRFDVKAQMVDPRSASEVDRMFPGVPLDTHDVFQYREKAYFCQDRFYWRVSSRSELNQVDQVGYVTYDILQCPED

| SMILES | inhibition [1] [%] | IC50 [2] [µM] | IC50 (Interstitial collagenase) [µM] | IC50 [4] [µM] | IC50 [5] [µM] | IC50 [6] [µM] | also measured |
| --- | --- | --- | --- | --- | --- | --- | --- |
| CC(C)ON(CC(=O)NO)S(=O)(=O)c1ccc(-c2ccccc2)cc1 | 0 | 120 | – | – | – | – | – |
| CC#CCOc1ccc(S(=O)(=O)N(CC(C)C)[C@H](CCN2C(=O)c3ccccc3C2=O)C(=O)NO)cc1 | – | 0.059 | 0.4 | 0.013 | 0.029 | 0.021 | IC50 [3]: 2 µM |
| COc1ccc(S(=O)(=O)N(CC(C)C)[C@@H](C(=O)NO)C(C)C)cc1 | 9 | 1.1 | 0.056 | 0.0072 | 0.016 | 0.029 | – |
| COc1ccc(S(=O)(=O)N(Cc2cccnc2)[C@@H](C(=O)NO)C(C)C)cc1.Cl [CGS-27023A] | 33 | 0.16 | – | – | – | – | IC50 [3]: 0.89 µM; IC50 [7]: 13 µM; IC50 [8]: 6.9 µM; IC50 [9]: 0.38 µM; IC50 [10]: 0.75 µM; IC50 [11]: 18 µM; IC50 [12]: 0.75 µM; IC50 [13]: 0.11 µM; IC50 [14]: 3.2 µM; Activity [15]: Not Active; IC50 [16]: 1.1 µM; Activity (MDA-MB-468): Not Active; Activity (SK-OV-3): Not Active; IC50 [17]: 1.4 µM; Activity (MCF7): Not Active; IC50 [18]: 10 µM; Activity [19]: Not Active; IC50 [20]: 3 µM; IC50 [21]: 4.4 µM |
| COc1ccc(S(=O)(=O)N(CC(=O)NO)CC(C)C)cc1 | 26 | 2.3 | – | 0.0048 | 0.013 | 0.013 | – |
| O=C(NO)[C@@H](CCN1C(=O)c2ccccc2C1=O)NS(=O)(=O)c1ccc(-c2ccccc2C(F)(F)F)cc1 | – | 44 | 5 | 0.43 | 1.8 | 0.39 | – |
| COc1ccc(S(=O)(=O)N(OC(C)C)[C@@H](C(=O)NO)C(C)C)cc1 | 0 | 10 | 1.1 | 0.17 | 0.24 | 0.19 | – |
| O=C(NO)[C@@H](CCN1C(=O)c2ccccc2C1=O)NS(=O)(=O)c1ccc(Br)cc1 | – | 0.21 | 0.004 | 0.0011 | 0.0009 | 0.0015 | – |
| CC(C)CN(CC(=O)NO)S(=O)(=O)c1ccc(-c2ccccc2)cc1 | 14 | 53 | – | – | – | – | – |
| O=C(CNS(=O)(=O)c1ccc(Br)cc1)NO | 13 | 3.9 | 0.27 | 0.29 | 0.36 | 0.04 | – |
| CC#CCOc1ccc(S(=O)(=O)N[C@H](CCNC(=O)OCc2ccccc2)C(=O)NO)cc1 | – | 0.0016 | 1.1 | 0.046 | 0.21 | 0.017 | IC50 [3]: 0.24 µM; IC50 [8]: 1.6 µM; IC50 [9]: 0.011 µM; IC50 [10]: 0.11 µM; IC50 [11]: 0.26 µM; IC50 [12]: 0.053 µM; IC50 [1]: 0.011 µM; IC50 [13]: 0.0032 µM; IC50 [14]: 0.89 µM; Activity [15]: Not Active; IC50 [16]: 0.5 µM; Activity (MDA-MB-468): Not Active; Activity (SK-OV-3): Not Active; IC50 [17]: 0.42 µM; Activity (MCF7): Not Active; IC50 [18]: 1.1 µM; Activity [19]: Not Active; IC50 [20]: 0.42 µM; IC50 [21]: 0.09 µM |
| COc1ccc(S(=O)(=O)N(CC(=O)NO)OC(C)C)cc1 | 0 | 180 | 110 | 4.1 | 9.5 | 5 | – |
| COc1ccc(S(=O)(=O)NCC(=O)NO)cc1 | 32 | – | – | – | 0.21 | – | – |
| CC(=O)NCC[C@@H](NS(=O)(=O)c1ccc(Br)cc1)C(=O)NO | – | 0.11 | 1.5 | 0.19 | 0.3 | 0.19 | IC50 [3]: 2.3 µM |
| O=C(CNS(=O)(=O)c1ccc(-c2ccccc2)cc1)NO | 35 | 2.4 | – | – | – | – | – |
| CC#CCOc1ccc(S(=O)(=O)N[C@H](CCN2C(=O)c3ccccc3C2=O)C(=O)NO)cc1 | – | 0.0007 | 0.35 | 0.0035 | 0.0043 | 0.0042 | IC50 [3]: 0.19 µM; IC50 [7]: 2.6 µM; IC50 [8]: 1.4 µM; IC50 [9]: 0.015 µM; IC50 [10]: 0.28 µM; IC50 [11]: 1.1 µM; IC50 [12]: 0.051 µM; IC50 [1]: 0.015 µM; IC50 [13]: 0.0043 µM; IC50 [14]: 0.55 µM; Activity [15]: Not Active; IC50 [16]: 0.073 µM; Activity (MDA-MB-468): Not Active; Activity (SK-OV-3): Not Active; IC50 [17]: 1.7 µM; Activity (MCF7): Not Active; IC50 [18]: 0.8 µM; Activity [19]: Not Active; IC50 [20]: 0.76 µM; IC50 [21]: 0.097 µM |
| CC(=O)NCC[C@@H](NS(=O)(=O)c1ccc(-c2ccccc2)cc1)C(=O)NO | – | 0.3 | 0.196 | 0.0086 | 0.034 | 0.0007 | – |
